HSF1 inh: HSF1 inhibition; actives 0.77% (n = 300,000); NIH3T3-HGL HSE-luciferase, MG132-induced, luminescence 8 h; stronger effect = lower value; activity change, negative = inhibition, % at 7.5 µM (by protocol);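 active means more than half of replicate wells show activity change below -50%, luminescence cut by over half; inconclusive means some wells, but at most half, below -50%; inactive means no replicate well below -50%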;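 further: luciferase reports HSF-1 transcriptional activity via heat shock element; 0% = median of DMSO wells and -100% = zero luminescence signal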
HIF activator: HIF pathway transcriptional activation; U2OS HRE-luciferase reporter, luminescence; normalized: DMSO 0%, desferrioxamine 100%; activation, % at 7.5 µM (by protocol); actives 0.32% (n = 300,000); AID 1910;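 active means mean activation of at least 10% of the iron chelator positive control signal, with at least half of replicates also reaching 10%; inconclusive means mean and replicate majority disagree about reaching 10%; inactive means mean and most replicates under 10%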
Calb FLC: affects C. albicans growth with fluconazole; actives 0.57% (n = 300,000); C. albicans CaCi-2 + fluconazole, Alamar Blue growth, 48 h; growth inhibition, % (concentration not given with the values);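 active means growth inhibition above about 58% in most replicates, limit read from the data, passing the limit was not always enough; inconclusive means exactly half the replicates above a set limit; inactive means most replicates below a set limit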;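 further: all wells also contain fluconazole at 8 µg/ml as a sub-toxic cotreatment; 0% = median of DMSO wells and 100% = median of geldanamycin control wells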
T cruzi inh: T. cruzi replication inhibition; T. cruzi beta-gal in NIH3T3, luminescence, 90 h; inhibition, % (concentration not given with the values); actives 1.4% (n = 300,000);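 active means mean inhibition across valid replicates above about 55%, limit read from the data; inconclusive means mean below that limit but half or more replicates reach it; inactive means mean below it, under half of replicates reach it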;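 further: signal also drops with host cell toxicity which is not excluded here; 0% = plate median of DMSO wells and 100% = zero luminescence signal; higher percent means less beta-gal luminescence so fewer parasites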
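System – NIH/3T3 host cells with β-galactosidase reporter T. cruzi · Doses – single 50 nL compound addition per well in DMSO · Reagent – 5000 T. cruzi trypomastigotes/well · Medium – Low-serum DMEM with 2% FBS · Timing – ≥90 h infection period, 3 h prior cell attachment · Evaluation – parasite load inhibition, % · Technique – GalScreen luminescence, 60 min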
HSF-1 act: increases HSF-1 driven luciferase reporter signal | NIH3T3-HGL HSF-1 luciferase reporter, MG132, 8 h; 100% = twice DMSO control signal | activation, % at 9 µM | actives 1.7% (n = 300,000) | AID 504408;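 active means mean replicate activation of at least 50% with a set share of replicates each reaching 50%; inconclusive means only one of those two conditions met; inactive means mean below 50% and too few replicates reaching it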;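 further: 0% = median of the neutral control wells and 100% = twice that signal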
The depositor's hits bear a star; ? = inconclusive; . = not tested or not shown. In the library only some 4.4% were active in any assay of this set; here they are far more common.

SMILES	HSF1 inh	HIF activator	Calb FLC	T cruzi inh	HSF-1 act
Cc1csc(NC(=O)CSc2nc3ccccc3c3c2CCCC3)n1	22	0	.	-3	58*
NC(=O)N/N=C/c1ccccc1OC(=O)c1cc2ccccc2oc1=O	22	2	10	-19	34
Cc1ccc(C(=O)NC2CCCC2)s1	-1	1	-7	6	-5
Cc1nn(C(C)C(=O)N2CCc3ccccc32)c(C)c1[N+](=O)[O-] (stereo not given)	1	0	17	-6	-4
Cc1cc(C)nc(NS(=O)(=O)c2ccc(CC(C)C)cc2)c1	-7	0	5	-2	6
CCCNC(=O)NC1CCCc2ccccc21 (stereo not given)	1	0	2	-16	0
Cc1nnc(SCC(=O)c2ccc(Br)cc2)s1	49	3	-5	-19	67*
Cc1cc(C2CC(=O)Nc3ccccc3S2)c(C)s1 (stereo not given)	0	-1	-1	-3	-7
COc1cccc(CNc2ccc([N+](=O)[O-])cc2Cl)c1O	72	1	12	-3	97*
O=C(c1cnn2c(C(F)(F)F)cc(-c3ccccc3)nc12)N1CCCCC1c1cccnc1 (stereo not given)	4	0	45	59*	25
CCOC(=O)/C(=C\c1ccc(Cl)cc1)c1nc2sc(C)c(C)c2c(=O)[nH]1	185	2	30	-2	241*
COc1cc(OC)cc(C(=O)NC(=S)NCc2ccco2)c1	67	1	-35	0	121*
COc1ccc(OC)c(/C=N/Nc2nncn2/N=C/c2cc(OC)ccc2OC)c1	38	-1	1	-8	81*
CCOc1c(Cl)cc(Cl)cc1CNCCNCCO	.	0	-8	18	.
NS(=O)(=O)c1cccc(NS(=O)(=O)c2cccc(C(F)(F)F)c2)c1	-1	0	-4	-25	-3
COc1ccc(C(=O)NCC(=O)c2ccccc2)cc1	19	-7	-1	-12	28
O=C(COC(=O)/C=C/c1ccco1)Nc1ccc(F)cc1Cl	-2	0	5	-9	-3
Cc1ccc(CCNC(=O)Cn2cccc2)cc1	25	0	0	6	52*
COc1ccc(C(=O)NCCc2nnc3ccc(SCC(=O)N4CCOCC4)nn23)cc1	2	0	-2	-14	18
CC(=O)c1cccc(NC(=S)NC(=O)c2ccc(Cl)cc2)c1	6	2	42	-20	41
CC(=O)Nc1ccc(NC(=O)c2ccccc2Sc2ccc([N+](=O)[O-])cc2Cl)cc1	33	0	4	36	76*
COc1ccccc1CNC(=O)c1ccc(NS(C)(=O)=O)cc1	10	-1	-4	-9	-18
CN(C)C(=O)/C(=C\c1ccc(-c2cccc([N+](=O)[O-])c2)o1)NC(=O)c1ccccc1	-7	-1	16	11	-2
C/C(=N\NC(=O)CNC(=O)C1COc2ccccc2O1)c1ccco1 (stereo not given)	-14	1	-17	-5	-1
COC(=O)CN1C(c2ccccc2)=Nc2ccc(Cl)cc2C1c1ccccc1 (stereo not given)	13	0	7	19	36
SMILES	HSF1 inh	HIF activator	Calb FLC	T cruzi inh	HSF-1 act
O=C1c2ccccc2C(=O)N1CCc1csc(-c2cccc(F)c2)n1	29	1	8	-5	83*
O=C(O)c1cccc(S(=O)(=O)N2CCCC(c3nc4c(nnn4Cc4ccc(F)cc4)c(=O)[nH]3)C2)c1 (stereo not given)	-7	-36	-16	?	17
O=C(O)CSc1cnc2ccccc2n1	-12	0	7	-8	-7
CN=C1S/C(=C\c2cc(C)n(-c3ccccc3F)c2C)C(=O)N1C	-82*	0	53	4	-83
CC(Sc1nnc(COc2ccc([N+](=O)[O-])cc2)n1C)C(=O)O (stereo not given)	-7	93*	2	-16	-3
CCOC(=O)c1cn[nH]c1NC(=S)Nc1ccc(OC)cc1	-54*	-1	0	-29	-63
CCc1cnccc1CCC(=O)Nc1ccccc1C	2	430*	-7	-2	9
COC(CNC(=O)c1ccc(CS(=O)(=O)c2ccc(Br)cc2)o1)OC	-1	0	-2	-3	0
O=C(c1ccc(-c2ccc(Cl)cc2Cl)o1)N1CCOCC1	30	3	29	3	60*
CC(=O)Nc1ccc(NC(=O)c2ccc(NS(=O)(=O)c3cc(C(C)(C)C)cc(C)c3C)cc2)cc1	65	0	14	-5	110*
S=C(Nc1ccc2[nH]ccc2c1)NC1CCCCC1	29	3	-8	29	36
CC(C)NCCOCCOc1ccc(Cl)cc1Br	9	1	-21	50	17
O=C(N/N=C(\c1ccccc1)c1ccccn1)c1cccc([N+](=O)[O-])c1	.	131*	113*	58*	.
O=C(OCn1ncc(Br)c(Br)c1=O)c1ccc(F)cc1	-94*	-4	-11	51	-95
CCOC(=O)N1CCN(S(=O)(=O)N2CCCC(C(=O)NCc3ccccc3Cl)C2)CC1 (stereo not given)	-53*	.	-27	-6	-64
COc1ccc(NC(=O)CN(C)S(=O)(=O)c2ccc3c(c2)CCC(=O)N3)c(OC)c1	-86*	0	-1	0	-90
CC(=O)Nc1ccc(NC(=O)C2CCCN2C(=O)NCc2ccccc2)cc1 (stereo not given)	-1	1	-11	-6	-2
COc1ccc(C(=O)/C=C/c2ccccc2OC)c(OC(=O)c2ccc([N+](=O)[O-])cc2)c1	33	3	-5	-12	?
Cc1nnc(NC(=O)CN2CCN(Cc3c(Cl)cccc3Cl)CC2)s1	-7	-1	2	20	-4
O=C(O)CSc1nc2ccccc2nc1Cc1ccccc1F	23	-1	-6	-10	54*
Cc1nn(Cc2cccc(F)c2)c(C)c1NC(=O)c1ccc(COc2ccccc2Cl)cc1	28	-1	-5	57*	50
O=C(O/N=C1/CCCc2occc21)c1ccc(F)cc1	9	0	9	-9	12
COc1ccccc1-c1nc(-c2ccc(Br)cc2)no1	39	1	6	9	55*
O=C(c1ccco1)N1CCN(Cc2nnc(-c3ccccc3)o2)CC1	0	1	2	4	5
CCOC(=O)c1c(N2CCCCC2)c2ccccc2[nH]c1=O	-59*	0	-19	8	-64
